We go through two compounds from ChEMBL document CHEMBL5252546, “Salutaxel, a Conjugate of Docetaxel and a Muramyl Dipeptide (MDP) Analogue, Acts as Multifunctional Prodrug That Inhibits Tumor Growth and Metastasis” (J Med Chem, 2018).

Calls of active or inactive are those of the source. No cut-off for these calls is given here.

In data set [1] the test system is 4T1. Description: Antitumor activity against mouse 4T1 cells xenografted with BALB/c mouse assessed as reduction lung metastatic nodules at 5.7 mg/kg,iv in presence of compound 5b administrated once per week for 4 weeks. The data set is classed as functional, organism-based. Put shortly: (§1)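 4T1 cells injected into mammary fat pads of BALB/c mice. Dosing iv once per week for 4 weeks, saline vehicle; single-agent arms were given alone or with the peptide component (5b or 6). Endpoints were body weight, tumour volume, tumour weight, lung metastatic nodule count and lung metastasis score. Mean ± SEM, n = 10; ANOVA and Student's t test.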

Data set [2] relates to 4T1. Briefly: Antitumor activity against mouse 4T1 cells implanted in BALB/c mouse assessed as increase in tumor NOD1 expression level at 5.7 mg/kg,iv administrated once per week for 4 weeks in presence of compound 5b by western blot assay. The data set is classed as functional, organism-based. Put shortly: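 Tumour-bearing BALB/c mice (4T1 cells into mammary fat pad) given iv saline vehicle or test agents once weekly for 4 weeks. Tumours excised and probed by western blot for MMP9, MMP2 and NOD1, β-actin as loading control. Bands averaged over five mice per group; representative of two independent experiments.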

Data set [3] concerns 4T1. Description: Antitumor activity against mouse 4T1 cells implanted in BALB/c mouse assessed as decrease in tumor MMP2 expression level at 5.7 mg/kg,iv administrated once per week for 4 weeks by western blot assay. The data set is classed as functional, organism-based. In outline: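 4T1 cells injected into mammary fat pads of BALB/c mice. Saline vehicle or test article given iv once weekly for 4 weeks. Spleen, lung and tumor lysates immunoblotted for MMP2/MMP9 with β-actin as loading control. Bands averaged over five mice per group, representative of two independent experiments.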
In general terms: Immunoblotting shows a protein as a band on a membrane.

The subject of data set [4] is 4T1. Description: Antitumor activity against mouse 4T1 cells implanted in BALB/c mouse assessed as decrease in lung injury at 5.7 mg/kg,iv administrated once per week for 4 weeks by H and E staining based assay. The data set is classed as functional, organism-based. Put shortly: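 BALB/c mice bearing orthotopic mammary fat pad 4T1 tumors, dosed iv weekly for 4 weeks with saline vehicle as control. Lung sections stained with hematoxylin and eosin and examined by light microscopy at 40× for metastasis, inflammatory infiltration and alveolar wall thickening.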

The nature of data set [5]: Toxicity in BALB/c mouse xenografted with human A549/Taxol cells assessed as side effects at 5.7 mg/kg,iv administrated once per week for 3 weeks. The settings on record: in vivo, 504 h. The data set is classed as organism-based, A549/TR. Put shortly: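 Nude BALB/c nu/nu mice received subcutaneous human tumour cells into the right flank. Dosing started at mean tumour volume of 100–120 mm3, iv once weekly for 3 weeks; the taxane arm was an equimolar control. Body weight and overt side effects were monitored. Mean ± SEM, n = 8.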
(In general: A xenograft is tissue or cells of one species grown in another, often human tumour cells in immunodeficient mice.)

A short description of data set [6]: in vivo. The settings on record: mouse, plasma, iv, 5.7 mg/kg.
Data set [7] concerns 4T1. Description: Antitumor activity against mouse 4T1 cells implanted in BALB/c mouse assessed as decrease in spleen MDSC cells at 5.7 mg/kg,iv measured after 28 days (reference value: 38%). Set-up: scale not given: the % may be the effect or the level left. The data set is classed as functional. The following applies: time 28 day. Put shortly: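 Splenocytes taken from 4T1 fat-pad tumor-bearing BALB/c mice after 28 days of tumor growth with weekly iv dosing. Cells stained with anti-CD11b PE and anti-Gr-1 FITC, and the Gr-1+CD11b+ percentage scored by flow cytometry. Eight mice per treated group, five naive. Mean ± SEM.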

Data set [8] concerns 4T1. Description: Antitumor activity against mouse 4T1 cells xenografted with BALB/c mouse assessed as reduction lung metastatic nodules at 5.7 mg/kg,iv in presence of compound 6 administrated once per week for 4 weeks. The data set is classed as functional, organism-based. Put shortly:
as §1

Data set [9] is described as follows: Stability in human plasma assessed as compound remaining at 1 uM incubated for 6 hrs. The data set is classed as ADME, cell-free.
Data set [10] is described as follows: Cmax in Beagle dog at 1 mg/kg,iv measured upto 24 hrs. The data set is classed as ADME, organism-based, Canis lupus familiaris. Set-up: dose 1 mg/kg, time < 24 hrs, route iv. The following applies: in vivo. In outline: (§2)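 Beagle dogs were given a single iv infusion at 1, 2 or 4 mg/kg. Plasma parent drug and released docetaxel were followed over time. Cmax, Tmax, AUC, MRT, t1/2, CL and Vss were reported by sex and for all dogs combined.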

The target of data set [11] is Cytochrome P450 2D6 (Homo sapiens, UniProt P10635). Description: Inhibition of CYP2D6 in human liver microsomes using probe substrate at 0.1 to 100 uM in presence of NADPH. The following applies: dose 0.1-100 µM. The data set is classed as ADME, Microsome.
Sequence of Cytochrome P450 2D6 (P10635 whole entry): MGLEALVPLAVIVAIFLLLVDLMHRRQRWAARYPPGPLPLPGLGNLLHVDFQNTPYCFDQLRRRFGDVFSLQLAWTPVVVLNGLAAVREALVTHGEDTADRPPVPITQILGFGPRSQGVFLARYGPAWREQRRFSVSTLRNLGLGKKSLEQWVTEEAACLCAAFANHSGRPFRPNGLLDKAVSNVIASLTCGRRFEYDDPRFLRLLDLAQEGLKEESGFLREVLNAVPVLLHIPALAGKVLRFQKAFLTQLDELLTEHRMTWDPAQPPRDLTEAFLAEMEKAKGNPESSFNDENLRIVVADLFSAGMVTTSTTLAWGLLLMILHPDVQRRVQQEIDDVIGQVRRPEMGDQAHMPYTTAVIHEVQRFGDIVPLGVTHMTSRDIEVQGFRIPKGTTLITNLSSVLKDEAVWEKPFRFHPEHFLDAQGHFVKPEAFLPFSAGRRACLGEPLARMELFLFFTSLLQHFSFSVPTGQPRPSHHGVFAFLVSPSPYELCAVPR
A short description of data set [12]: Toxicity in Beagle dog assessed as decrease in body temperature at 1 to 4 mg/kg,iv. The data set is classed as organism-based, Canis lupus familiaris. The following applies: in vivo, dose 1-4 mg/kg.
Data set [13] is described as follows: Volume of distribution at steady state in female Beagle dog at 4 mg/kg,iv measured upto 24 hrs. The data set is classed as ADME, organism-based, Canis lupus familiaris. The settings on record: in vivo, read-out: Vdss.
Data set [14] is described as follows: AUC (0-t) in Beagle dog at 1 mg/kg,iv measured upto 24 hrs. The data set is classed as ADME, organism-based, Canis lupus familiaris. Also on record: dose 1 mg/kg, time < 24 hrs, route iv. The following applies: in vivo. Put shortly: (§3)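 Single iv dose: rats 2, 4 or 8 mg/kg by intravenous injection; Beagle dogs 1, 2 or 4 mg/kg by intravenous infusion. Plasma concentration–time data were analysed by sex and pooled. Reported parameters: Cmax, Tmax, AUC0−t, AUC0−∞, MRT0−∞, t1/2, CL, Vss, given as mean ± SD.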

The nature of data set [15]: Volume of distribution at steady state in female rat at 4 mg/kg,iv measured upto 24 hrs. The data set is classed as ADME, organism-based. The settings on record: in vivo, read-out: Vdss.
Data set [16] is described as follows: Tmax in female rat at 8 mg/kg,iv measured upto 24 hrs. The data set is classed as ADME, organism-based. The settings on record: in vivo.
Data set [17] is described as follows: Clearance in rat at 2 mg/kg,iv measured upto 24 hrs. The data set is classed as ADME, organism-based. The following applies: in vivo. Put shortly:
(§4)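 Rats were given a single iv injection at 2, 4 or 8 mg/kg. Plasma parent drug and released docetaxel were followed over time. Cmax, Tmax, AUC, MRT, t1/2, CL and Vss were reported for males, females and all animals combined.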

Data set [18] can be described thus: Half life in female rat at 4 mg/kg,iv measured upto 24 hrs. The data set is classed as ADME, organism-based. The settings on record: in vivo.
Data set [19] in a line: MRT in mouse tumor implanted with mouse 4T1 cells at 10 mg/kg,iv measured upto 72 hrs. The data set is classed as ADME, organism-based, Neoplasm.
Data set [20] in a line: Cmax in Beagle dog at 2 mg/kg,iv measured upto 24 hrs. The data set is classed as ADME, organism-based, Canis lupus familiaris. Also on record: dose 2 mg/kg, time < 24 hrs, route iv. The settings on record: in vivo. Put shortly:
as §2

Data set [21] is described as follows: Chronic toxicity in male Sprague-Dawley rat at 2 to 8 mg/kg,iv administered once per week for 30 days. The data set is classed as organism-based. The settings on record: in vivo, 720 h, dose 2-8 mg/kg, time 30 day. Put shortly: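 Long-term toxicity: rats given iv 2, 4 or 8 mg/kg and dogs 3, 6 or 18 mg/kg once weekly over 30 days; toxicokinetics recorded; highest non-severely toxic dose determined by sex.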

Data set [22] is described as follows: Volume of distribution at steady state in rat at 8 mg/kg,iv measured upto 24 hrs. The data set is classed as ADME, organism-based. The settings on record: in vivo, read-out: Vdss.
Data set [23] in a line: Drug metabolism in dog hepatocytes assessed as docetaxel metabolite formation at 20 uM incubated for 180 mins. The data set is classed as ADME, cell-based, Canis lupus familiaris, Hepatocyte. The settings on record: 3 h.
Data set [24] can be described thus: Half life in rat at 2 mg/kg,iv measured upto 24 hrs. The following applies: in vivo. The data set is classed as ADME, organism-based.
Data set [25] is described as follows: AUC (0-infinity) in rat at 8 mg/kg,iv measured upto 24 hrs. The data set is classed as ADME, organism-based. Set-up: time < 24 hrs, dose 8 mg/kg, route iv. The settings on record: in vivo. In outline: as §3
Data set [26] is described as follows: AUC (0-t) in male Beagle dog at 4 mg/kg,iv measured upto 24 hrs. The data set is classed as ADME, organism-based, Canis lupus familiaris. Also on record: dose 4 mg/kg, time < 24 hrs, route iv. The settings on record: in vivo. In outline: as §3
Data set [27] in a line: Drug metabolism in rat urine assessed as metabolite MDA-205 formation at 4 mg/kg,iv measured after 24 hrs. The data set is classed as ADME, organism-based. The settings on record: in vivo.
Data set [28] can be described thus: Tmax in rat at 2 mg/kg,iv measured upto 24 hrs. The settings on record: in vivo. The data set is classed as ADME, organism-based.
Data set [29] can be described thus: Toxicity in HaM/ICR mouse assessed as effect on motor coordination at 5 to 20 mg/kg,iv. The settings on record: in vivo, dose 5-20 mg/kg. The data set is classed as organism-based.
Data set [30] in a line: Clearance in Beagle dog at 1 mg/kg,iv measured upto 24 hrs. The settings on record: in vivo. The data set is classed as ADME, organism-based, Canis lupus familiaris. Put shortly: as §2
Data set [31] is described as follows: AUC (0-infinity) in female Beagle dog at 4 mg/kg,iv measured upto 24 hrs. The data set is classed as ADME, organism-based, Canis lupus familiaris. Also on record: dose 4 mg/kg, time < 24 hrs, route iv. The following applies: in vivo. Put shortly:
as §3

Data set [32] can be described thus: Cmax in male rat at 8 mg/kg,iv measured upto 24 hrs. The data set is classed as ADME, organism-based. Also on record: time < 24 hrs, dose 8 mg/kg, route iv. The following applies: in vivo. In outline: as §4

Turning to `CC(=O)O[C@@]12CO[C@@H]1C[C@H](O)[C@@]1(C)C(=O)[C@H](O)C3=C(C)[C@@H](OC(=O)[C@H](O)[C@@H](NC(=O)OC(C)(C)C)c4ccccc4)C[C@@](O)([C@@H](OC(=O)c4ccccc4)[C@H]21)C3(C)C` [DOCETAXEL ANHYDROUS], the result in data set [1], in data set [2], in [3] and in data set [8] was inactive. In addition, the result in data set [4] was Active. Besides, the Activity entry in data set [5] was “Non-Toxic”; in data set [7], 36.4%. For the same compound, the area under the curve AUC(0-t) (as a rule, exposure summed from dosing to a finite time, without extrapolation to infinity) at 72 h in data set [6] was 2.24 µM·h.

Take `CC(=O)O[C@@]12CO[C@@H]1C[C@H](O)[C@@]1(C)C(=O)[C@H](O)C3=C(C)[C@@H](OC(=O)[C@H](OC(=O)CCC(=O)NCCCC[C@H](NC(=O)CC[C@@H](NC(=O)[C@H](C)NC(=O)/C=C/c4ccc(F)cc4Cl)C(N)=O)C(=O)O)[C@@H](NC(=O)OC(C)(C)C)c4ccccc4)C[C@@](O)([C@@H](OC(=O)c4ccccc4)[C@H]21)C3(C)C`: the Stability result in [9] is reported as “Stable”. The highest concentration (Cmax) – broadly, the peak of the concentration-time curve – in [10] amounted to 3880 ng/mL; in data set [20] it was 12700 ng/mL; in [32] it was 61.9 µg/mL. For the same compound, the “inhibition (INH)” value in [11] is given as “Not Active”. The values for the Activity entry in [12], in [21] and in [29] were “Toxic”, “Toxic” and “Non-Toxic”, respectively. In addition, the Vd amounted to 0.087 L/kg in [13], 0.08 L/kg in [15] and 0.096 L/kg in [22]. The AUC(0-t) at 24 h in [14] turned out to be 1590 ng·h/mL; in data set [26], 15200 ng·h/mL. In addition, the Tmax in data set [16] and in [28] was 4.98 min throughout. The figures for the clearance in [17] and in [30] were 6.66 mL/min/kg and 11.5 mL/min/kg, respectively. Moreover, the values for the half-life in data set [18] and in data set [24] were 10.4 min and 7.8 min, respectively. For the same compound, the MRT (usually the average time that molecules of a dose stay in the body) in [19] worked out at 2.2 h. The Drug metabolism entry in data set [23] and in data set [27] was “Metabolite_Detected” in each case. The results for the AUC(0-inf) in [25] and in data set [31] were 46100 ng·h/mL and 20300 ng·h/mL, respectively.
